Assay results taken from ChEMBL document CHEMBL1157655, “Design and synthesis of novel series of pyrrole based chemotypes and their evaluation as selective aldose reductase inhibitors. A case of bioisosterism between a carboxylic acid moiety and that of a tetrazole” (Bioorg Med Chem, 2010).
One block for each molecule: values may come before it.

How the values were obtained:
[1] = target: T1, Aldo-keto reductase family 1 member A1 (Rattus norvegicus) (UniProt P51635); experiment: Inhibition of rat kidney aldehyde reductase at 0.1 mM after 20 mins by spectrometric analysis
T1 sequence (whole entry): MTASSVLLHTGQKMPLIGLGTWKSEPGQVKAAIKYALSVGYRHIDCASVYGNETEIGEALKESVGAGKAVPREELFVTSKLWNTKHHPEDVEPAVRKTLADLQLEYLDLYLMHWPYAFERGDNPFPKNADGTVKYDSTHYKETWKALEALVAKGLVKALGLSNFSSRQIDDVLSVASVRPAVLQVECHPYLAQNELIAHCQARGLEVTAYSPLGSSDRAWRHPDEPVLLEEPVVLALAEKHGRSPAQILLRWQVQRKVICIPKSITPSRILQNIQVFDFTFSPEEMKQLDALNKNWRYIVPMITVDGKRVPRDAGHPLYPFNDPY

[2] = target: Aldo-keto reductase family 1 member B1 (Rattus norvegicus) (UniProt P07943); experiment: Inhibition of aldose reductase in Fischer-344 rat lens homogenate at 0.1 mM by spectrometric analysis
[3] = target: Aldo-keto reductase family 1 member B1 (Rattus norvegicus, UniProt P07943); experiment: Inhibition of aldose reductase in Fischer-344 rat lens homogenate by spectrometric analysis
[4] = Antioxidant activity against AAPH-induced lipid peroxidation in unilamellar DOPC liposomes after 80 mins by thiocyanate reagent method; format: functional
Method in brief: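 DOPC unilamellar liposomes (final 0.8 mM, phosphate buffer 20 mM pH 7.4) incubated with test compound (10–300 µM range stated) and AAPH (final 10 mM) at 50 °C for 80 min. Aliquots extracted with ice-cold CHCl3/MeOH (2:1) containing BHT. Lipid hydroperoxide determined by thiocyanate method, absorbance at 500 nm, quantified against cumene hydroperoxide calibration curve. Triplicate.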

[5] = test system: Radical scavenging activity; experiment: Antioxidant activity assessed as DPPH radical scavenging activity at 0.2 mM; format: functional
Method in brief: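 Compounds in absolute ethanol added to an equal volume of ethanolic DPPH to give final 0.2–0.0125 mM compound and 0.2 mM DPPH. Continual absorbance decrease at 517 nm followed. Trolox reference. Triplicate.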

Structure (SMILES): O=C(c1ccccc1)c1ccn(Cc2nn[nH]n2)c1
inhibition [1]: 23%
inhibition [2]: 40%

Structure (SMILES): O=C(c1ccccc1)c1cccn1-c1nn[nH]n1
inhibition [1]: 18%
IC50 [3]: 20 µM
IC50 [4]: > 300 µM
Activity [5]: 10%

Structure (SMILES): O=C(c1ccccc1)c1ccn(CCCc2nn[nH]n2)c1
inhibition [1]: 35%
inhibition [2]: 41%

Structure (SMILES): O=C(O)CCCn1ccc(C(=O)c2ccccc2)c1
inhibition [1]: 22%
IC50 [3]: 6.04 µM

Structure (SMILES): O=C(O)CCn1ccc(C(=O)c2ccccc2)c1
inhibition [1]: 20%
IC50 [3]: 9.7 µM

Now from value to molecule, other results behind:

inhibition [1]: 18%
IC50 [3]: 18 µM
IC50 [4]: > 300 µM
Structure (SMILES): O=C(c1ccccc1)c1ccn(-c2nn[nH]n2)c1
Activity [5]: 10%

inhibition [1]: 41%
inhibition [2]: 6%
Structure (SMILES): O=C(c1ccccc1)c1ccn(CCc2nn[nH]n2)c1

IC50 [4]: 93.5 µM
Structure (SMILES): Cc1c(C)c2c(c(C)c1O)CCC(C)(C(=O)O)O2 (stereo not drawn) [TROLOX]
Activity [5]: 98%

inhibition [1]: 34%
IC50 [4]: > 300 µM
Structure (SMILES): O=C(O)Cn1ccc(C(=O)c2ccccc2)c1
Activity [5]: 10%
